Target: T1, Polyphenol oxidase 2 (Agaricus bisporus, UniProt O42713)
T1 sequence (O42713 whole entry): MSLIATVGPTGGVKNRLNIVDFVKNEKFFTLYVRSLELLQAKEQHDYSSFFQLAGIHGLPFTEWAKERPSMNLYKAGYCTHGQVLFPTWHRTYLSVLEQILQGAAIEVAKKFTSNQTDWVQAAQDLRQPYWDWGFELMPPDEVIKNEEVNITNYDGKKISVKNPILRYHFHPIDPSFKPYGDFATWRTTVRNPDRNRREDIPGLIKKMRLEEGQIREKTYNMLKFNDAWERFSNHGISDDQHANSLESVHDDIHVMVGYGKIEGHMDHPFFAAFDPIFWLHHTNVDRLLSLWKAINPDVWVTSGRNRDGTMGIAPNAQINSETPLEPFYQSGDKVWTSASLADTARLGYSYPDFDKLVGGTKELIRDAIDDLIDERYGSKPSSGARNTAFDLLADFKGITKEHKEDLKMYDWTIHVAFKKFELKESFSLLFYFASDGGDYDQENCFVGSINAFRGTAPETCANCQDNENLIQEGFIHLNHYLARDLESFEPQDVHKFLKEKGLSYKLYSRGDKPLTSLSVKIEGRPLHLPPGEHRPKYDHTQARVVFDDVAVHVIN
Test: Non-competitive inhibition of mushroom tyrosinase using L-tyrosine as substrate by Lineweaver-Burk plots analysis
In short: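 Absorbance at 475 nm read at 30 °C in PBS with 5% DMSO. Global nonlinear Michaelis–Menten fitting over four inhibition models gave Vmax, Km, Kic and Kiu, with the model chosen by minimal χ2.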

SMILES | Ki [nM]
NC(=S)c1ccccn1 | 2700
NC(=S)c1ccccc1 | 700
NC(=S)c1ccncc1 | 22300
CCc1cc(C(N)=S)ccn1 [CHEBI:4885] | 1900
CCCc1cc(C(N)=S)ccn1 [Ektebin] | 2400
NC(=S)c1cccnc1 [thionicotinamide] | 4300
